Measured values: ChEMBL document CHEMBL1687824, “Overexpression of patA and patB, which encode ABC transporters, is associated with fluoroquinolone resistance in clinical isolates of Streptococcus pneumoniae” (2011)
Converted amounts (≈) assume the structure as drawn.

Assays:
Streptococcus pneumoniae [1] = experiment: Antibacterial activity against fluoroquinolone, dye-resistant Streptococcus pneumoniae by standardized agar doubling dilution method in presence of 20 ug/ml reserpine efflux pump inhibitor; assay type: functional
Procedure, shortened: (§1)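 MIC by agar doubling dilution following BSAC guidelines. Strains grown in brain heart infusion broth 24 h at 37°C in 5% CO2. Where an efflux pump inhibitor applies, MIC redetermined with reserpine at 20 μg/ml or sodium orthovanadate at 50 μM. Synergy taken as a fall in MIC of ≥2 dilutions with inhibitor present. Dye resistance defined relative to R6 (both dyes ≥2 dilutions higher).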

Streptococcus pneumoniae [2] = experiment: Antibacterial activity against fluoroquinolone, dye-susceptible Streptococcus pneumoniae by standardized agar doubling dilution method in presence of 20 ug/ml reserpine efflux pump inhibitor; assay type: functional; procedure, shortened: as §1
Streptococcus pneumoniae [3] = experiment: Antibacterial activity against Streptococcus pneumoniae M318 overexpressing patA, patB and inactivated patA with single mutation by standardized agar doubling dilution method in presence of 50 uM sodium orthovanadate efflux pump inhibitor; assay type: functional
Procedure, shortened: (§2)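 MICs were determined by BSAC agar doubling dilution in the presence of sodium orthovanadate at 50 μM. Cultures were grown in BHI broth for 24 h at 37°C in 5% CO2, with R6 as control. Synergy was defined as an MIC reduction of ≥2 dilutions with the inhibitor present.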

Streptococcus pneumoniae [4] = experiment: Antibacterial activity against Streptococcus pneumoniae M46B overexpressing patA, patB and inactivated patB with single mutation by standardized agar doubling dilution method; assay type: functional
Procedure, shortened: (§3)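 MICs were determined by agar doubling dilution following BSAC guidelines, with no efflux inhibitor. Strains were grown in brain heart infusion broth for 24 h at 37°C in 5% CO2. Species identity was confirmed by Gram stain, optochin sensitivity and capsule test. Control strain R6 was tested alongside.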

Streptococcus pneumoniae [5] = experiment: Antibacterial activity against Streptococcus pneumoniae M311B overexpressing patA, patB and inactivated patB with single mutation by standardized agar doubling dilution method in presence of 50 uM sodium orthovanadate efflux pump inhibitor; assay type: functional
Procedure, shortened: (§4)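 MICs determined by BSAC standardized agar doubling dilution. Strains were grown in brain heart infusion broth for 24 h at 37°C in 5% CO2. Inhibitor arms had reserpine at 20 μg/ml or sodium orthovanadate at 50 μM in the agar. Mutants were made by transforming magellan2 insertion amplimers into clinical isolates and selecting on spectinomycin 100 mg/liter, with a no-DNA spontaneous-mutation control.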

Streptococcus pneumoniae [6] = experiment: Antibacterial activity against fluoroquinolone, dye-resistant Streptococcus pneumoniae by standardized agar doubling dilution method; assay type: functional; procedure, shortened: as §1
Streptococcus pneumoniae [7] = experiment: Antibacterial activity against fluoroquinolone, dye-resistant Streptococcus pneumoniae M45 overexpressing patA, patB by standardized agar doubling dilution method in presence of 20 ug/ml reserpine efflux pump inhibitor; assay type: functional; procedure, shortened: as §1
Streptococcus pneumoniae [8] = experiment: Antibacterial activity against fluoroquinolone, dye-resistant Streptococcus pneumoniae M297 overexpressing patA, patB by standardized agar doubling dilution method in presence of 50 uM sodium orthovanadate efflux pump inhibitor; assay type: functional; procedure, shortened: as §1
Streptococcus pneumoniae [9] = experiment: Antibacterial activity against wild type Streptococcus pneumoniae R6 by standardized agar doubling dilution method in presence of 50 uM sodium orthovanadate efflux pump inhibitor; assay type: functional; procedure, shortened: as §1
Streptococcus pneumoniae [10] = experiment: Antibacterial activity against Streptococcus pneumoniae M309 overexpressing patA, patB and inactivated patB with single mutation by standardized agar doubling dilution method in presence of 20 ug/ml reserpine efflux pump inhibitor; assay type: functional; procedure, shortened: as §4
Streptococcus pneumoniae [11] = experiment: Antibacterial activity against fluoroquinolone-resistant Streptococcus pneumoniae M97 FQ-R overexpressing patA, patB by standardized agar doubling dilution method in presence of 20 ug/ml reserpine efflux pump inhibitor; assay type: functional
Procedure, shortened: (§5)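 MIC by agar doubling dilution per BSAC guidelines; strains pregrown in brain heart infusion broth 24 h, 37°C, 5% CO2. MICs measured alone and with efflux pump inhibitors reserpine (20 μg/ml) or sodium orthovanadate (50 μM); synergy defined as ≥2-dilution MIC reduction in presence of inhibitor.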

Streptococcus pneumoniae [12] = experiment: Antibacterial activity against fluoroquinolone-resistant Streptococcus pneumoniae M100 FQ-R overexpressing patA, patB by standardized agar doubling dilution method; assay type: functional; procedure, shortened: as §5
Streptococcus pneumoniae [13] = experiment: Antibacterial activity against fluoroquinolone-resistant Streptococcus pneumoniae M98 FQ-R overexpressing patA, patB by standardized agar doubling dilution method in presence of 50 uM sodium orthovanadate efflux pump inhibitor; assay type: functional
Procedure, shortened: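 Clinical S. pneumoniae isolates grown in BHI broth 24 h at 37°C in 5% CO2. MICs by agar doubling dilution per BSAC guidelines, alone or with efflux inhibitor reserpine (20 μg/ml) or sodium orthovanadate (50 μM). Synergy defined as ≥2-dilution MIC reduction in presence of inhibitor.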

Streptococcus pneumoniae [14] = experiment: Antibacterial activity against Streptococcus pneumoniae M301 overexpressing patA, patB and inactivated patA with single mutation by standardized agar doubling dilution method in presence of 50 uM sodium orthovanadate efflux pump inhibitor; assay type: functional; procedure, shortened: as §4
Streptococcus pneumoniae [15] = experiment: Antibacterial activity against Streptococcus pneumoniae M310 overexpressing patA, patB and inactivated patB with single mutation by standardized agar doubling dilution method in presence of 50 uM sodium orthovanadate efflux pump inhibitor; assay type: functional; procedure, shortened: as §4
Streptococcus pneumoniae [16] = experiment: Antibacterial activity against Streptococcus pneumoniae M319 overexpressing patA, patB and inactivated patB with single mutation by standardized agar doubling dilution method; assay type: functional; procedure, shortened: as §3
Streptococcus pneumoniae [17] = experiment: Antibacterial activity against Streptococcus pneumoniae M298 overexpressing patA, patB and inactivated patA with single mutation by standardized agar doubling dilution method in presence of 20 ug/ml reserpine efflux pump inhibitor
Streptococcus pneumoniae [18] = experiment: Antibacterial activity against fluoroquinolone, dye-resistant Streptococcus pneumoniae M50 overexpressing patA, patB by standardized agar doubling dilution method in presence of 20 ug/ml reserpine efflux pump inhibitor; assay type: functional; procedure, shortened: as §1
Streptococcus pneumoniae [19] = experiment: Antibacterial activity against fluoroquinolone, dye-resistant Streptococcus pneumoniae by standardized agar doubling dilution method in presence of 50 uM sodium orthovanadate efflux pump inhibitor; assay type: functional; procedure, shortened: as §1
Streptococcus pneumoniae [20] = experiment: Antibacterial activity against Streptococcus pneumoniae M304 overexpressing patA, patB and inactivated patA with single mutation by standardized agar doubling dilution method in presence of 20 ug/ml reserpine efflux pump inhibitor; assay type: functional; procedure, shortened: as §4
Streptococcus pneumoniae [21] = experiment: Antibacterial activity against Streptococcus pneumoniae M45A overexpressing patA, patB and inactivated patA with single mutation by standardized agar doubling dilution method in presence of 50 uM sodium orthovanadate efflux pump inhibitor; assay type: functional; procedure, shortened: as §2
Streptococcus pneumoniae [22] = experiment: Antibacterial activity against fluoroquinolone-resistant Streptococcus pneumoniae M98 FQ-R overexpressing patA, patB by standardized agar doubling dilution method in presence of 20 ug/ml reserpine efflux pump inhibitor; assay type: functional; procedure, shortened: as §5
Streptococcus pneumoniae [23] = experiment: Antibacterial activity against fluoroquinolone, dye-resistant Streptococcus pneumoniae M296 overexpressing patA, patB by standardized agar doubling dilution method; assay type: functional; procedure, shortened: as §1
Streptococcus pneumoniae [24] = experiment: Antibacterial activity against fluoroquinolone, dye-resistant Streptococcus pneumoniae M45 overexpressing patA, patB by standardized agar doubling dilution method in presence of 50 uM sodium orthovanadate efflux pump inhibitor; assay type: functional; procedure, shortened: as §1
Streptococcus pneumoniae [25] = experiment: Antibacterial activity against Streptococcus pneumoniae M300 overexpressing patA, patB and inactivated patA with single mutation by standardized agar doubling dilution method; assay type: functional; procedure, shortened: as §4
Streptococcus pneumoniae [26] = experiment: Antibacterial activity against Streptococcus pneumoniae M86A overexpressing patA, patB and inactivated patA with single mutation by standardized agar doubling dilution method; assay type: functional; procedure, shortened: as §3
Streptococcus pneumoniae [27] = experiment: Antibacterial activity against Streptococcus pneumoniae M303 overexpressing patA, patB and inactivated patA with single mutation by standardized agar doubling dilution method; assay type: functional; procedure, shortened: as §4

| SMILES | MIC90 (Streptococcus pneumoniae [1]) [µg/mL] | MIC90 (Streptococcus pneumoniae [2]) [µg/mL] | MIC (Streptococcus pneumoniae [3]) [µg/mL] | MIC (Streptococcus pneumoniae [4]) [µg/mL] | MIC (Streptococcus pneumoniae [5]) [µg/mL] | MIC90 (Streptococcus pneumoniae [6]) [µg/mL] | MIC (Streptococcus pneumoniae [7]) [µg/mL] | MIC (Streptococcus pneumoniae [8]) [µg/mL] | MIC (Streptococcus pneumoniae [9]) [µg/mL] | MIC (Streptococcus pneumoniae [10]) [µg/mL] | MIC (Streptococcus pneumoniae [11]) [µg/mL] | MIC (Streptococcus pneumoniae [12]) [µg/mL] | MIC (Streptococcus pneumoniae [13]) [µg/mL] | MIC (Streptococcus pneumoniae [14]) [µg/mL] | MIC (Streptococcus pneumoniae [15]) [µg/mL] | MIC (Streptococcus pneumoniae [16]) [µg/mL] | MIC (Streptococcus pneumoniae [17]) [µg/mL] | MIC (Streptococcus pneumoniae [18]) [µg/mL] | MIC90 (Streptococcus pneumoniae [19]) [µg/mL] | MIC (Streptococcus pneumoniae [20]) [µg/mL] | other results |
| --- | --- | --- | --- | --- | --- | --- | --- | --- | --- | --- | --- | --- | --- | --- | --- | --- | --- | --- | --- | --- | --- |
| CC[n+]1c(-c2ccccc2)c2cc(N)ccc2c2ccc(N)cc21.[Br-] [HOMIDIUM BROMIDE] | 0.5 | 0.25 | 0.5 | 0.5 | 8 | 8 | 0.5 | 1 | 0.1 | 0.5 | 0.5 | 4 | 1 | 0.25 | 8 | 0.5 | 0.5 | 0.5 | 1 | 0.5 | MIC (Streptococcus pneumoniae [21]): 0.5 µg/mL; MIC (Streptococcus pneumoniae [22]): 0.12 µg/mL; MIC (Streptococcus pneumoniae [23]): 8 µg/mL; MIC (Streptococcus pneumoniae [24]): 1 µg/mL; MIC (Streptococcus pneumoniae [25]): 0.5 µg/mL; MIC (Streptococcus pneumoniae [26]): 0.5 µg/mL; MIC (Streptococcus pneumoniae [27]): 1 µg/mL |
| O=C(O)c1cn(C2CC2)c2cc(N3CCNCC3)c(F)cc2c1=O [CIPROFLOXACIN] | 4 | 0.5 | 16 | 0.12 (≈ 0.362 µM) | 4 | 16 (≈ 48.3 µM) | 1 | 8 | 0.1 | 1 | 4 | 8 (≈ 24.1 µM) | 32 | 8 | 2 | 16 (≈ 48.3 µM) | 8 | 32 | 8 | 1 | MIC (Streptococcus pneumoniae [21]): 1 µg/mL; MIC (Streptococcus pneumoniae [22]): 2 µg/mL; MIC (Streptococcus pneumoniae [23]): 2 µg/mL (≈ 6.04 µM); MIC (Streptococcus pneumoniae [24]): 1 µg/mL; MIC (Streptococcus pneumoniae [25]): 2 µg/mL (≈ 6.04 µM); MIC (Streptococcus pneumoniae [26]): 1 µg/mL (≈ 3.02 µM); MIC (Streptococcus pneumoniae [27]): 2 µg/mL (≈ 6.04 µM) |
